Results from ChEMBL document CHEMBL1142987, “Cinnamoyl compounds as simple molecules that inhibit p300 histone acetyltransferase” (J Med Chem, 2007).
Active and inactive are the calls of the source. No cut-off for these calls is given here.

Columns and labels:
[1] = biological target: T1, Histone acetyltransferase p300 (Homo sapiens, UniProt Q09472); test: Inhibition of GST-p300 HAT assessed as histone acetylation
Summary of the method: (§1)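 Recombinant histones H1, H2A, H2B, H3 and H4 were acetylated in vitro by the p300 HAT domain. Acetylated histones were detected by gel autoradiography, with Coomassie staining for total histone. IC50 was taken from densitometric dose–response curves, as the mean of at least three separate experiments.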

[2] = biological target: Histone acetyltransferase KAT2B (Homo sapiens) (UniProt Q92831); test: Activity of GST-PCAF assessed as HAT activity at 21 uM
Histone acetyltransferase KAT2B (Homo sapiens), sequence (Q92831 whole entry, looked up): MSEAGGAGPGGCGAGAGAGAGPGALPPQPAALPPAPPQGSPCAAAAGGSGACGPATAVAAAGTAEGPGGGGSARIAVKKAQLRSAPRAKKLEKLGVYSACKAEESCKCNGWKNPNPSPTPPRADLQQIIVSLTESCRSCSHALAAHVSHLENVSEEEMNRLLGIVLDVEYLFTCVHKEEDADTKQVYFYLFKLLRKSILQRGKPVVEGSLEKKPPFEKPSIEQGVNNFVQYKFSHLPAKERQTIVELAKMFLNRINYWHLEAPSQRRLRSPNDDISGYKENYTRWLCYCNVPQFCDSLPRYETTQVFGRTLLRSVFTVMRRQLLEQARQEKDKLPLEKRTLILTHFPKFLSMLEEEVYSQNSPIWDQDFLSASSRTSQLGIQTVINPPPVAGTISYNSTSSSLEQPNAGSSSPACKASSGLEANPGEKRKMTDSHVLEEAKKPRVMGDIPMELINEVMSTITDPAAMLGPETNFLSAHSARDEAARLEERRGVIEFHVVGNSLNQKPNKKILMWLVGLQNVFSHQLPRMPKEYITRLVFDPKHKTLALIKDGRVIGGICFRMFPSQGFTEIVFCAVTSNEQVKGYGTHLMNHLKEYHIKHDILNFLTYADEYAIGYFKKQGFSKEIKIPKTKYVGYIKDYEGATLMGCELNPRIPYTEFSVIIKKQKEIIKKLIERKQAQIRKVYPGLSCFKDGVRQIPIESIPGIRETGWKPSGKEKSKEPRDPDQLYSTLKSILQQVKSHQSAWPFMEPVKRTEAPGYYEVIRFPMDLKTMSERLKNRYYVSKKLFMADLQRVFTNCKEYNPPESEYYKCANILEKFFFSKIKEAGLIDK
Summary of the method: (§2)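 The same in vitro HAT assay was run with equal molar amounts of p300, PCAF and GCN5, each with a test compound at 5 or 21 µM. Acetylation was quantified by densitometry and expressed as percent variation from the DMSO-treated sample. Values are the mean of three independent experiments ± standard error.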

HeLa [3] = test: Acetylation of H3 in HeLa cells expressing H2B-EYFP upto 200 uM; assay type: functional, cell-based; conditions: Homo sapiens
Summary of the method: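 H2B-EYFP HeLa cells in 10% FCS-DMEM were treated with various compound concentrations up to 200 µM, then immunostained with anti-acetyl-H3 antibodies. H2B-EYFP fluorescence served as an internal control for protein expression.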

[4] = biological target: T1, Histone acetyltransferase p300; test: Activity of GST-p300 HAT assessed as HAT activity at 21 uM; summary of the method: as §2
[5] = biological target: Histone acetyltransferase KAT2A (Homo sapiens) (UniProt Q92830); test: Activity of GST-GCN5 assessed as HAT activity at 21 uM; summary of the method: as §2
Histone acetyltransferase KAT2A (Homo sapiens), sequence (Q92830 2-837 limits assumed): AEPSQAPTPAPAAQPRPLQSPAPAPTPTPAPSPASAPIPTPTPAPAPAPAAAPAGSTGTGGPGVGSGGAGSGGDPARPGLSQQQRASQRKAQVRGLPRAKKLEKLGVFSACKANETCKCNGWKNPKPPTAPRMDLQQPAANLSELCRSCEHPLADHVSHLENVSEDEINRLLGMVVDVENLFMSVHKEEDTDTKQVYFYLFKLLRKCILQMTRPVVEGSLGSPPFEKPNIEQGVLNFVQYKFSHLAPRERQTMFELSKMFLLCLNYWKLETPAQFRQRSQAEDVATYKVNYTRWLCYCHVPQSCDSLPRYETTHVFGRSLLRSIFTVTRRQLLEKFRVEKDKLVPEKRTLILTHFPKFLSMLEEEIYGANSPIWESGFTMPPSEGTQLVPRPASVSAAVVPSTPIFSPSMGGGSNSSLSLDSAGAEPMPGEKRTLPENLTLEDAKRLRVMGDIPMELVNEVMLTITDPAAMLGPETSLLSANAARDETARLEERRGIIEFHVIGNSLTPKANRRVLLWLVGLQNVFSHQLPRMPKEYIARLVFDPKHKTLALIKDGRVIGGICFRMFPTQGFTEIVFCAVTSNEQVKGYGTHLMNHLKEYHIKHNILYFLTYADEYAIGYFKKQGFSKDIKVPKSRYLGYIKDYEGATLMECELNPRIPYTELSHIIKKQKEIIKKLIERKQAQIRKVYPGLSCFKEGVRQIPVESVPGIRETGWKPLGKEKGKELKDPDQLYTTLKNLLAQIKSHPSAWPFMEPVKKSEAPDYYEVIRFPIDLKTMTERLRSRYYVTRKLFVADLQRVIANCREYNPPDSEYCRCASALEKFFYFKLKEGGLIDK

HeLa [6] = test: Cytotoxicity in HeLa cells expressing H2B-EYFP above 20 uM; assay type: functional, cell-based; conditions: Homo sapiens, in the assay text read “above 40 uM” for “above 20 uM”
Summary of the method: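 Cell toxicity in compound-treated H2B-EYFP HeLa cells was scored as decreased H2B-EYFP fluorescence.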

[7] = biological target: T1, Histone acetyltransferase p300; test: Activity of GST-p300 HAT assessed as HAT activity at 5 uM; summary of the method: as §2
HeLa [8] = test: Reduction of acetylation in HeLa cells expressing H2B-EYFP at 40 uM; assay type: functional, Homo sapiens; set-up: scale not given: the % may be the effect or the level left
Summary of the method: (§3)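 HeLa cells stably expressing H2B-EYFP were grown in 10% FCS-DMEM and treated with 20 or 40 µM compound or DMSO. Cells were then immunostained for acetyl-H3. Mean anti-acetyl-H3 fluorescence was normalized to H2B-EYFP fluorescence in the same cells and expressed as percent inhibition versus DMSO. Each of three independent experiments analyzed 150 cells; mean and standard error are reported.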

HeLa [9] = test: Reduction of acetylation in HeLa cells expressing H2B-EYFP at 20 uM; assay type: functional, Homo sapiens; set-up: scale not given: the % may be the effect or the level left; summary of the method: as §3
[10] = biological target: Histone acetyltransferase KAT2A (Homo sapiens) (UniProt Q92830); test: Activity of GST-GCN5 assessed as HAT activity at 5 uM; summary of the method: as §2
[11] = biological target: T1, Histone acetyltransferase p300; test: Inhibition of GST-p300 HAT expressed in bacteria assessed as histone acetylation
Summary of the method: as §1, with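 “domain. Compounds were tested at 25–400 µM, or from 0.19 µM for one compound.” for “domain.”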

[12] = biological target: T1, Histone acetyltransferase p300; test: Inhibition of full length GST-p300 expressed in Sf9 cells assessed as histone acetylation

T1 sequence (Q09472 whole entry, the tested form may be a part): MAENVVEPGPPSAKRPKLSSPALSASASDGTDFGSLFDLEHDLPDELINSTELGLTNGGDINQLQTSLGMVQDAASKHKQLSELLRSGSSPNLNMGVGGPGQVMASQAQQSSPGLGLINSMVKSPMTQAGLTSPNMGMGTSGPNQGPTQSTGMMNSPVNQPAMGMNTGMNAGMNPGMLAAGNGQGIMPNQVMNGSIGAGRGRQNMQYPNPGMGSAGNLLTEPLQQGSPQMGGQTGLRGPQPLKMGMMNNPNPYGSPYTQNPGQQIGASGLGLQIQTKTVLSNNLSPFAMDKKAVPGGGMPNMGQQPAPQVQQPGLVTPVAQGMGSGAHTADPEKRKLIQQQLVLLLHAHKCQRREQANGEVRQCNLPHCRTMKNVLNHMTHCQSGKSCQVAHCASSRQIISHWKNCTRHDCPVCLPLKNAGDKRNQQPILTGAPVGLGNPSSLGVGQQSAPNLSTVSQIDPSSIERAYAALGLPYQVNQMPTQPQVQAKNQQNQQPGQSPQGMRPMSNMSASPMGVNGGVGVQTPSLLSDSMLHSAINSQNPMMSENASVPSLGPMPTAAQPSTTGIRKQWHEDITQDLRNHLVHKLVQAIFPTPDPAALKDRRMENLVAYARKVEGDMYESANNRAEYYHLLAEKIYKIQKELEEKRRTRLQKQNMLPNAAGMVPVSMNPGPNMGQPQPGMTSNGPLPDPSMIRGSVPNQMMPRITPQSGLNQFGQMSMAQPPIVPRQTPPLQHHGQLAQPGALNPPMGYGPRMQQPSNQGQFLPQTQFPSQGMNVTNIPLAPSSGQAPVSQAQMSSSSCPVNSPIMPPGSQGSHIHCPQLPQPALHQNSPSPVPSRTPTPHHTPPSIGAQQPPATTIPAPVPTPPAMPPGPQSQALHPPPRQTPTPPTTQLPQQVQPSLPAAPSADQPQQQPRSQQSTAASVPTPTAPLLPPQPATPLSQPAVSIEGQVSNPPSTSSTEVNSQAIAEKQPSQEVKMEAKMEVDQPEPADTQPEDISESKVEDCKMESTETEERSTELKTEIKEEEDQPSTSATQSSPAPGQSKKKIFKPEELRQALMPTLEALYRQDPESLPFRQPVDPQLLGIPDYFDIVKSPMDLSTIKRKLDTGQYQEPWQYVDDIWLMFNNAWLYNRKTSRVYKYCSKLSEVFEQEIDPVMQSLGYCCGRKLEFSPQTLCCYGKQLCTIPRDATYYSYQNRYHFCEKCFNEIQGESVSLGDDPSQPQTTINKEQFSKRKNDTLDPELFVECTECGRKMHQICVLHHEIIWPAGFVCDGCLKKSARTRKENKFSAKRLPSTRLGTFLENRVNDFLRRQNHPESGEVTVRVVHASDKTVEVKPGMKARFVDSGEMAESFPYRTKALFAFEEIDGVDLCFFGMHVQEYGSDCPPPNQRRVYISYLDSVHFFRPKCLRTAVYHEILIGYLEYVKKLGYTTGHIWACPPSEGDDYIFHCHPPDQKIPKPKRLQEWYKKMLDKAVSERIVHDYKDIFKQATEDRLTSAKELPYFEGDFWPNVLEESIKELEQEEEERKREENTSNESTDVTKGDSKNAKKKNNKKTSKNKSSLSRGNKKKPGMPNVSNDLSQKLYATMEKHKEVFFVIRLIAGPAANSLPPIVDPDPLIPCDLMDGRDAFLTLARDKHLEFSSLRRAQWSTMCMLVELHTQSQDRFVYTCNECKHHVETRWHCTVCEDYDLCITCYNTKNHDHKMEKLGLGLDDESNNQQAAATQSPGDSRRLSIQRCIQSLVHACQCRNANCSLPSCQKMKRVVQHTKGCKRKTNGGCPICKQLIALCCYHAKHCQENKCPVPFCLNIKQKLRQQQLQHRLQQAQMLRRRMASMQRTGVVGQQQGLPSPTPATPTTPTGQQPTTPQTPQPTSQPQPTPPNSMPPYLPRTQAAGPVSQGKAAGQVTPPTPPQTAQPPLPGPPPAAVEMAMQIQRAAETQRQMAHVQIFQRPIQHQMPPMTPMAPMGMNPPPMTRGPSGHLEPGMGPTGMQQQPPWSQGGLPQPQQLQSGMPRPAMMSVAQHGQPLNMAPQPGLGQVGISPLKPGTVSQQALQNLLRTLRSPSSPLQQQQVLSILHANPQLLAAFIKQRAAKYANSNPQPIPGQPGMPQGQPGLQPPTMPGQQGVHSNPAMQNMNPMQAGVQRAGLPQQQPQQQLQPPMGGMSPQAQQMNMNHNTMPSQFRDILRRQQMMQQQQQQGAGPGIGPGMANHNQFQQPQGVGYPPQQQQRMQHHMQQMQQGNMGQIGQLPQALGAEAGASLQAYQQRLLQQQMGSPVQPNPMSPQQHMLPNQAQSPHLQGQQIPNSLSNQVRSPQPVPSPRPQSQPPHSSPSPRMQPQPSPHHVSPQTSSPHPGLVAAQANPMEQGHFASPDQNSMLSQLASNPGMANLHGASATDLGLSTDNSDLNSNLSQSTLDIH

## O=C(/C=C(O)/C=C/c1ccc(O)c(Br)c1)/C=C/c1ccc(O)c(Br)c1
[1]
  IC50: 33 µM

## O=C1/C(=C/c2ccc(O)c(O)c2)CCC/C1=C\c1ccc(O)c(O)c1
[1]
  IC50: 233 µM

## O=C(/C=C(O)/C=C/c1ccc(O)c(C(=O)O)c1)/C=C/c1ccc(O)c(C(=O)O)c1
[2]
  Activity: 68%
HeLa [3]
  Activity: inactive
[4]
  Activity: 50%
[1]
  IC50: 21 µM
[5]
  Activity: 38%

## COc1cc(/C=C2\CCC/C(=C\c3ccc(O)c(OC)c3)C2=O)ccc1O [CYCLOVALONE]
[1]
  IC50: 111 µM

## O=C1/C(=C/c2ccc(O)c(Br)c2)CCC/C1=C\c1ccc(O)c(Br)c1
HeLa [6]
  Activity: Active
[7]
  Activity: 50%
HeLa [8]
  Activity: > 50%
HeLa [9]
  Activity: 30%
[1]
  IC50: 5 µM
[10]
  Activity: 70%

## O=C(/C=C(O)/C=C/c1ccc(O)c(O)c1)/C=C/c1ccc(O)c(O)c1
[1]
  IC50: 46 µM

## O=C1/C(=C/c2ccc(O)c(C(=O)O)c2)CCC/C1=C\c1ccc(O)c(C(=O)O)c1
[1]
  IC50: 168 µM

## COc1cc(/C=C/C(=O)CC(=O)/C=C/c2ccc(O)c(OC)c2)ccc1O
[11]
  Activity: inactive
[12]
  Activity: inactive
